# Laboratory results reported in ChEMBL document CHEMBL2311514, “Further exploration of M₁ allosteric agonists: subtle structural changes abolish M₁ allosteric agonism and result in pan-mAChR orthosteric antagonism” (Bioorg Med Chem Lett, 2013).
# Residue numbers refer to the chain shown, from its start. Active and inactive are the calls of the source. The calls are words filed in the database; no cut-off is given here.
# Columns and labels:
# [1] = biological target: T1, Muscarinic acetylcholine receptor M3 (Rattus norvegicus, UniProt P08483); assay: (§1) Antagonist activity at rat muscarinic M3 receptor expressed in CHO cells assessed as inhibition of Ach-induced calcium response; type: functional, cell-based
# [2] = biological target: T2, Muscarinic acetylcholine receptor M5 (Homo sapiens, UniProt P08912); assay: (§2) Antagonist activity at human muscarinic M5 receptor expressed in CHO cells assessed as inhibition of Ach-induced calcium response; type: functional, cell-based
# T2 sequence (P08912 whole entry): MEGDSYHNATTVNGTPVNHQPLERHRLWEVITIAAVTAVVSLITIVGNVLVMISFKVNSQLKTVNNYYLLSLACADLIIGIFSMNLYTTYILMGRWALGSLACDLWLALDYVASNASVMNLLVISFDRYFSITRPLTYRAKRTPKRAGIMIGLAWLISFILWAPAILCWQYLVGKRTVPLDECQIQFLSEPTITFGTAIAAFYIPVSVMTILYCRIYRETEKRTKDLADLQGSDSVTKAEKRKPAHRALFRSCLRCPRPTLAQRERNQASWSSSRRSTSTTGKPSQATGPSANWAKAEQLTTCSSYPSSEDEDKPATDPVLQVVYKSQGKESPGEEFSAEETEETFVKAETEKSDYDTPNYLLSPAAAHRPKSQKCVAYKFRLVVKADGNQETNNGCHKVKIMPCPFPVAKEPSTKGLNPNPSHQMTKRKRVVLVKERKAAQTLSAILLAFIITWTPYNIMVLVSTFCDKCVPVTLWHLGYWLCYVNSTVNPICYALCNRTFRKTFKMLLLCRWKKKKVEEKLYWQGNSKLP
# [3] = biological target: T3, Muscarinic acetylcholine receptor M2 (Homo sapiens, UniProt P08172); assay: (§3) Antagonist activity at human muscarinic M2 receptor expressed in CHO cells assessed as inhibition of Ach-induced calcium response; type: functional, cell-based
# T3 sequence (P08172 whole entry): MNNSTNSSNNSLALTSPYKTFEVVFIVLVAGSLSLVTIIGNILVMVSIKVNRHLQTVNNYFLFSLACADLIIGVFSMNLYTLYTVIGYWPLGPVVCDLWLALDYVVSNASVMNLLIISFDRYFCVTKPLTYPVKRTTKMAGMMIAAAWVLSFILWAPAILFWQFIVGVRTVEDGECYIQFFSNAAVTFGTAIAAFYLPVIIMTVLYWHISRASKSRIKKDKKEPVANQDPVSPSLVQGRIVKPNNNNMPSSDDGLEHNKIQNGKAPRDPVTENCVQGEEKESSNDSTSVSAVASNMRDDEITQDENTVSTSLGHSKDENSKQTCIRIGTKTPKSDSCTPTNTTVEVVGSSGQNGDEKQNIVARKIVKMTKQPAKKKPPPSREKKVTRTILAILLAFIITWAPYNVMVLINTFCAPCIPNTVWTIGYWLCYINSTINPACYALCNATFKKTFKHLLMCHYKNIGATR
# [4] = biological target: T4, Muscarinic acetylcholine receptor M2 (Rattus norvegicus, UniProt P10980); assay: (§4) Antagonist activity at rat muscarinic M2 receptor expressed in CHO cells assessed as inhibition of Ach-induced calcium response; type: functional, cell-based
# T4 sequence (P10980 whole entry): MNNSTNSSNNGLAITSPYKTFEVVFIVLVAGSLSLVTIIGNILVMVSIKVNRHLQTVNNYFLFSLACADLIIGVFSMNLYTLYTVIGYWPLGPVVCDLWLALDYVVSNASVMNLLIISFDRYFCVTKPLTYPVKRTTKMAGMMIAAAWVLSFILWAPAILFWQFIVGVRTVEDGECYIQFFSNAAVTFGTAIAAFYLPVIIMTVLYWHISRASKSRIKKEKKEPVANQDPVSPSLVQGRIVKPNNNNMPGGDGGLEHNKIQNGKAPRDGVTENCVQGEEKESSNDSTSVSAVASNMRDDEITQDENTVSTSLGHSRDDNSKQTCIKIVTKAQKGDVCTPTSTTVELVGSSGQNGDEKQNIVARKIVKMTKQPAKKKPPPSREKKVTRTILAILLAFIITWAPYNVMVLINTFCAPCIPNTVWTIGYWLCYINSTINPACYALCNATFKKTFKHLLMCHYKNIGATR
# [5] = biological target: T2, Muscarinic acetylcholine receptor M5; assay: Partial agonist activity at human muscarinic M5 receptor expressed in CHO cells calcium response; type: functional, cell-based
# [6] = biological target: T1, Muscarinic acetylcholine receptor M3; assay: Partial agonist activity at rat muscarinic M3 receptor expressed in CHO cells calcium response; type: functional, cell-based
# Method in brief: (§5)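 Run in agonist mode as concentration-response curves on rat M1–M5 receptors. EC50 and pEC50 were taken from the curves. Efficacy was expressed as a percentage of the maximal acetylcholine response.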
# [7] = biological target: T5, Muscarinic acetylcholine receptor M5 (Rattus norvegicus, UniProt P08911); assay: (§6) Antagonist activity at rat muscarinic M5 receptor expressed in CHO cells assessed as inhibition of Ach-induced calcium response; type: functional, cell-based
# T5 sequence (P08911 whole entry): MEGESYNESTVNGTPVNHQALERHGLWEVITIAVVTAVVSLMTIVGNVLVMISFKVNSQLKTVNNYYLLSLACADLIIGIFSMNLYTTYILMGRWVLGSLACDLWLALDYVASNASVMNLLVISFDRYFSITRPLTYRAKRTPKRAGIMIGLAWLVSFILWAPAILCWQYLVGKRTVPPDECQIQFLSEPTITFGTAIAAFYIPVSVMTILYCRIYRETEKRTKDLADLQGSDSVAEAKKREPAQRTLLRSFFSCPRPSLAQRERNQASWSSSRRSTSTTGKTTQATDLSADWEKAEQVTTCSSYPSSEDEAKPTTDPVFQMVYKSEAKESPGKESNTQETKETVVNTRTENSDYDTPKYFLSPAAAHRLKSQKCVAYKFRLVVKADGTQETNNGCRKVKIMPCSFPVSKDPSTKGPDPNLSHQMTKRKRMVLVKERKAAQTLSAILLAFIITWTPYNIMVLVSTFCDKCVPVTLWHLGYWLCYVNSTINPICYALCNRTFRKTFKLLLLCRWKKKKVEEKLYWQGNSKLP
# [8] = biological target: T4, Muscarinic acetylcholine receptor M2; assay: Partial agonist activity at rat muscarinic M2 receptor expressed in CHO cells calcium response; type: functional, cell-based; method in brief: as §5
# [9] = biological target: T6, Muscarinic acetylcholine receptor M1 (Rattus norvegicus) (UniProt P08482); assay: Partial agonist activity at rat muscarinic M1 receptor expressed in CHO cells calcium response relative to acetylcholine; type: functional, cell-based; method in brief: as §5
# T6 sequence (whole entry): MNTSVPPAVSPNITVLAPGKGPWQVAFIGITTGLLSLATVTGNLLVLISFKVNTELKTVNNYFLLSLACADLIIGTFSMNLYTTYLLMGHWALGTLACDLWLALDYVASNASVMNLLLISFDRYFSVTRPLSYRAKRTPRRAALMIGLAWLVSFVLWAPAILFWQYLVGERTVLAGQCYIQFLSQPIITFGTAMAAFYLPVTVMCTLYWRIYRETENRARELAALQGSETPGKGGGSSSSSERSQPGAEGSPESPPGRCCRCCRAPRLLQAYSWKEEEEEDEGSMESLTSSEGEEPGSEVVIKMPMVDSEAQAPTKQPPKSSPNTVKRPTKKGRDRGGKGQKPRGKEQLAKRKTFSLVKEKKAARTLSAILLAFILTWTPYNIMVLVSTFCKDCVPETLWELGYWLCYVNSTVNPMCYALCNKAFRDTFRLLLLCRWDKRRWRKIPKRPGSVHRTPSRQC
# [10] = biological target: T3, Muscarinic acetylcholine receptor M2; assay: Partial agonist activity at human muscarinic M2 receptor expressed in CHO cells calcium response; type: functional, cell-based
# [11] = biological target: T7, Muscarinic acetylcholine receptor M1 (Rattus norvegicus, UniProt P08482); assay: (§7) Partial agonist activity at rat muscarinic M1 receptor expressed in CHO cells calcium response; type: functional, cell-based; method in brief: as §5
# T7 sequence (P08482 whole entry): T6 sequence (whole entry)
# [12] = biological target: T6, Muscarinic acetylcholine receptor M1 (Rattus norvegicus); assay: (§8) Antagonist activity at rat muscarinic M1 receptor expressed in CHO cells assessed as inhibition of Ach-induced calcium response; type: functional, cell-based
# [13] = biological target: T7, Muscarinic acetylcholine receptor M1; assay: as §8; type: functional, cell-based
# [14] = biological target: T8, Muscarinic acetylcholine receptor M1 (Homo sapiens) (UniProt P11229); assay: Antagonist activity at human muscarinic M1 receptor expressed in CHO cells assessed as inhibition of acetylcholine-induced calcium response; type: functional, cell-based
# T8 sequence (whole entry): T6 sequence (whole entry) with V5A, S254T, S309P, K320R, G337A, V413I
# [15] = biological target: T6, Muscarinic acetylcholine receptor M1 (Rattus norvegicus); assay: Orthosteric antagonist activity at rat muscarinic M1 receptor expressed in CHO cells using [3HNMS] at 50 uM by dissociation kinetic studies; type: cell-based
# [16] = biological target: T6, Muscarinic acetylcholine receptor M1 (Rattus norvegicus); assay: as §7; type: functional, cell-based; method in brief: as §5
# [17] = biological target: T9, Muscarinic acetylcholine receptor M5 (Homo sapiens) (UniProt P08912); assay: as §2; type: functional, cell-based
# T9 sequence (whole entry): T2 sequence (P08912 whole entry)
# [18] = biological target: T10, Muscarinic acetylcholine receptor M2 (Homo sapiens) (UniProt P08172); assay: as §3; type: functional, cell-based
# T10 sequence (whole entry): T3 sequence (P08172 whole entry)
# [19] = biological target: T7, Muscarinic acetylcholine receptor M1; assay: Displacement of [3H]NMS from rat muscarinic M1 receptor expressed in CHO cells after 3 hrs; type: cell-based
# [20] = biological target: T11, Muscarinic acetylcholine receptor M4 (Rattus norvegicus, UniProt P08485); assay: (§9) Antagonist activity at rat muscarinic M4 receptor expressed in CHO cells assessed as inhibition of Ach-induced calcium response; type: functional, cell-based
# T11 sequence (P08485 whole entry): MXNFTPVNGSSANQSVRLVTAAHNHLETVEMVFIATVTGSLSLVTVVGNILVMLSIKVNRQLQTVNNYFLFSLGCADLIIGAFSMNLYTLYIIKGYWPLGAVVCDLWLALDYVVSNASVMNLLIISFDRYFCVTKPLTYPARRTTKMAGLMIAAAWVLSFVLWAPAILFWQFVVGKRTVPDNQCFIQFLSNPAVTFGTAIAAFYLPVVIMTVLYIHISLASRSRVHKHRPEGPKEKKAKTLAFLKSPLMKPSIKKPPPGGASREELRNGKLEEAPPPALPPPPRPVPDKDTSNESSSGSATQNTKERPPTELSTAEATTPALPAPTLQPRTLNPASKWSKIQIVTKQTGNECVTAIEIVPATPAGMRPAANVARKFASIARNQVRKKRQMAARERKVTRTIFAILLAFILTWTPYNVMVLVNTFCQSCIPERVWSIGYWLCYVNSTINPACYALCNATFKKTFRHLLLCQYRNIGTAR
# [21] = biological target: Muscarinic acetylcholine receptor M3 (Rattus norvegicus) (UniProt P08483); assay: as §1; type: functional, cell-based
# [22] = biological target: T12, Muscarinic acetylcholine receptor M2 (Rattus norvegicus) (UniProt P10980); assay: as §4; type: functional, cell-based
# T12 sequence (whole entry): T4 sequence (P10980 whole entry)
# [23] = biological target: T13, Muscarinic acetylcholine receptor M4 (Rattus norvegicus) (UniProt P08485); assay: as §9; type: functional, cell-based
# T13 sequence (whole entry): T11 sequence (P08485 whole entry)
# [24] = biological target: T14, Muscarinic acetylcholine receptor M5 (Rattus norvegicus) (UniProt P08911); assay: as §6; type: functional, cell-based
# T14 sequence (whole entry): T5 sequence (P08911 whole entry)
# T1 sequence (P08483 whole entry): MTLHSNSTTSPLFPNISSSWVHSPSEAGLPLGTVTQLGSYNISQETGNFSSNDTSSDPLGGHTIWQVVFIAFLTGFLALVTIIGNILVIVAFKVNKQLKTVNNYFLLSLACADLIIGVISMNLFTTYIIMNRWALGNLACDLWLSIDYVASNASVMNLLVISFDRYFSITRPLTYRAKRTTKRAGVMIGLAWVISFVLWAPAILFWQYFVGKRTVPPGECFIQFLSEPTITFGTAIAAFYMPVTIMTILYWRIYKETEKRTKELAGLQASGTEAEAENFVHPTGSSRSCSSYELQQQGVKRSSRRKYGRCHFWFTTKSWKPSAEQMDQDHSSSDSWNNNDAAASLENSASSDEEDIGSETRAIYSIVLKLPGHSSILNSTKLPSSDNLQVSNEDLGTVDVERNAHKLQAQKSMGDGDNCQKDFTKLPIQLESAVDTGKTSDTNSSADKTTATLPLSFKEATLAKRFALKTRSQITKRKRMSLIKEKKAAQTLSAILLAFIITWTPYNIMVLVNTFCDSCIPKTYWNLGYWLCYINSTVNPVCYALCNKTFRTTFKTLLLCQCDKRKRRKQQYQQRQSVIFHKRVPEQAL
# Muscarinic acetylcholine receptor M3 (Rattus norvegicus), sequence (P08483 whole entry, looked up): as the sequence (P08483 whole entry) above
smiles,measurement,setting,value
Cc1ccccc1CN1CCC(N2CCC(n3c(=O)[nH]c4ccccc43)CC2)CC1,IC50,[1]; read-out: IC50,5.48 µM
same,IC50,[2],4.9 µM
same,IC50,[3],3.5 µM
same,IC50,[4]; read-out: IC50,1.29 µM
same,EC50,[5],> 30 µM
same,EC50,[6],> 30 µM
same,IC50,[7]; read-out: IC50,3.97 µM
same,EC50,[8],> 30 µM
same,Imax,[9],69.3%
same,EC50,[10],> 30 µM
CCOC(=O)N1CCC(N2CCC[C@@H](NC(=O)c3cccc(Br)c3)C2)CC1,EC50,[11],2 µM
same,Imax,[9],37.4%
CCOC(=O)N1CCC(N2CCC[C@@H](NC(=O)c3cc(Br)cc(Br)c3)C2)CC1,Imax,[12],0.4%
same,IC50,[13]; read-out: pIC50 (converted),3.39 µM
Cc1ccccc1CN1CCC(N2CCC(n3c(=O)[nH]c4ccccc43)C(F)C2)CC1 (centres undefined),IC50,"[1]; cho, read-out: IC50",> 10 µM
same,IC50,[1]; read-out: pIC50 (converted),> 10 µM
same,inhibition,[14],Active
same,Activity,[15],Active
same,Activity,[16],inactive
same,inhibition,[17],Active
same,inhibition,[18],Active
same,IC50,"[4]; cho, read-out: IC50",> 10 µM
same,IC50,[4]; read-out: pIC50 (converted),> 10 µM
same,Ki,[19],1.35 µM
same,Imax,[12],13.6%
same,IC50,[13]; read-out: IC50,4.9 µM
same,IC50,[20],5.2 µM
same,IC50,"[7]; cho, read-out: IC50",> 10 µM
same,IC50,[7]; read-out: pIC50 (converted),> 10 µM
CCOC(=O)N1CCC(N2CCC[C@@H](NC(=O)c3ccc(C(F)(F)F)nc3)C2)CC1,IC50,[1]; read-out: IC50,> 10 µM
same,IC50,[4]; read-out: pIC50 (converted),1.07 µM
same,Imax,[12],2.7%
same,IC50,[13]; read-out: pIC50 (converted),3.16 µM
same,IC50,[20],> 10 µM
same,IC50,[7]; read-out: IC50,> 10 µM
CCOC(=O)N1CCC(N[C@H]2CCCN(C(=O)c3ccccc3)C2)CC1,inhibition,[21],Active
same,inhibition,[22],Active
same,Imax,[12],3%
same,IC50,[13]; read-out: IC50,0.273 µM
same,IC50,[13]; read-out: pIC50 (converted),0.479 µM
same,inhibition,[23],Active
same,inhibition,[24],Active
Cc1ccccc1CN1CCC(N2CC3CC(n4c(=O)[nH]c5ccccc54)CC3C2)CC1 (centres undefined),IC50,[1]; read-out: IC50,> 10 µM
same,Activity,[16],inactive
same,IC50,[4]; read-out: IC50,> 10 µM
same,Imax,[12],-1.07%
same,IC50,[13]; read-out: IC50,6.4 µM
same,IC50,[20],> 10 µM
same,IC50,[7]; read-out: IC50,> 10 µM
